From publication PMC3712647 (European journal of medicinal chemistry, 2013) come the findings set out here.

Read-outs that look alike come from different tables or passages of the source.

For data set [1], the system named is full NCI 60 cell panel. Briefly: NCI 60 five-concentration screen, panel mean. The class given is cell-based. The following applies: Homo sapiens, 48 h; for IC (TGI): read-out: TGI MG-MID; for GI50: read-out: GI50 MG-MID; for CC50: read-out: LC50 MG-MID.
Data set [2] relates to Breast. Briefly: cells. The following applies: Homo sapiens, 48 h, read-out: TGI Breast. Format: cell-based.
The subject of data set [3] is Renal. Briefly: NCI 60 five-concentration screen, renal subpanel. Format: cell-based. The following applies: Homo sapiens, 48 h, read-out: TGI Renal.
The subject of data set [4] is Melanoma. In words: NCI 60 five-concentration screen, melanoma subpanel. The class given is cell-based. Particulars: Homo sapiens, 48 h, read-out: TGI Melanoma.
The subject of data set [5] is CNS. In words: cells. The following applies: Homo sapiens, 48 h, read-out: TGI CNS. Format: cell-based.
The test system of data set [6] is Ovarian. Briefly: cells. Format: cell-based. The following applies: Homo sapiens, 48 h, read-out: TGI Ovarian.
Data set [7] deals with Colon. In words: NCI 60 five-concentration screen, colon subpanel. The class given is cell-based. Particulars: Homo sapiens, 48 h, read-out: TGI Colon.
Data set [8] deals with NSCLC. In words: NCI 60 five-concentration screen, NSCLC subpanel. Format: cell-based. The following applies: Homo sapiens, 48 h, read-out: TGI NSCLC.
Data set [9] relates to Leukemia. Briefly: cells. Particulars: Homo sapiens, 48 h, read-out: TGI Leukemia. The class given is cell-based.
For data set [10], the system named is full NCI 60 cell panel. In words: NCI 60 Cell One-Dose Screen. The class given is cell-based.
For data set [11], the system named is Prostate. In words: cells. Format: cell-based. The following applies: Homo sapiens, 48 h, read-out: TGI Prostate.
The test system of data set [12] is Nox4 in B1647 cells. Briefly: Intracellular ROS level. The class given is cell-based, human. The following applies: 30 min treatment at 5 or 10 µM. Put shortly:
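Human AML B1647 cells grown in IMDM with 5% human serum (37 °C, 5% CO₂) were treated 30 min with test compound in DMSO. Cells (1 × 10⁶/mL) were washed twice in PBS and loaded with 5 µM DCFH-DA for 20 min at 37 °C. Oxidized DCF fluorescence was read in a multiwell plate reader.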

Data set [13] concerns Nox4. In words: Nox4 expression by Western blotting in B1647 cells. The class given is cell-based, human. The following applies: 24 h treatment; 10 µM. Put shortly: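 B1647 cells were treated 24 h, then lysed 15 min on ice (1% Igepal, 150 mM NaCl, 50 mM Tris–HCl, 5 mM EDTA, protease inhibitors, orthovanadate, pH 8.0). 40 µg protein/lane ran on 10% SDS-PAGE and was transferred to nitrocellulose (100 V, 90 min). Blots were blocked in 5% milk in TBS/Tween, probed overnight at 4 °C with anti-Nox4 and anti-β-tubulin, then HRP secondaries, with luminol detection.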
A general note: In western blotting, separated proteins are transferred to a membrane and probed.

Data set [14] has as its system Nox4 in B1647 cells. Briefly: Intracellular ROS after Nox2 silencing in B1647 cells. The following applies: siRNA against Nox2, 50 nM. Format: cell-based, human.
Data set [15] has as its system cells. In words: Cell cycle effect. Format: cell-based. The following applies: data not presented.

In the case of `COc1ccc(OC)c2c1NC(=O)/C2=C\c1cc(OC)c(OC)c(OC)c1` [Compound 3], the IC (TGI) in [1] came out at 19.5 µM; in [2], 19 µM.

Regarding `COc1cc(/C=C2\C(=O)N(C)c3ccc(Cl)cc32)cc(OC)c1OC` [Compound 12], the IC (TGI) is 24 µM in data set [3], 21.4 µM in [4] and 21.4 µM in data set [1]. In addition, the GI50 – broadly, the concentration that inhibits growth by half – in [1] was 4.5 µM.

In the case of `COc1ccc(CN2C(=O)/C(=C/c3cc(OC)c(OC)c(OC)c3)c3cc(OC)ccc32)cc1` [Compound 15], the IC (TGI) was determined as 8.9 µM in data set [3]; 5.7 µM in [4]; 7.4 µM in data set [5]; 8.9 µM in data set [6]; 8.9 µM in data set [1]; 3.8 µM in data set [7]. Besides, the CC50 in data set [1] is 34.7 µM.

`COc1ccc(CN2C(=O)/C(=C\c3cc(OC)c(OC)c(OC)c3)c3ccccc32)cc1` [Compound 14]: the IC (TGI) in [3] came out at 9.1 µM; in data set [8], 9.3 µM; in data set [4] it was 4.5 µM; in data set [1], 9.3 µM; in data set [7], 3.6 µM. Besides, the 50% growth inhibitory concentration (GI50) in [1] was determined as 2.1 µM. Besides, the CC50 in [1] is 35.5 µM.

For the molecule `COc1cc(/C=C2\C(=O)Nc3ccc(N(C)C)cc32)cc(OC)c1OC` [Compound 6], the IC (TGI) is 49 µM in data set [3], 32.4 µM in data set [6], 32.4 µM in data set [1] and 9.3 µM in data set [9]. The GI50 in [1] worked out at 2.8 µM. Further, the CC50 in data set [1] amounted to 89.1 µM.

Regarding `COc1ccc2c(c1)C(=Nc1cc(OC)c(OC)c(OC)c1)C(=O)N2` [Compound 18], the “cytotoxic activity in the preliminary one-dose test” value in data set [10] is on record as “lack of cytotoxic activity”.

In the case of `COc1cc(/C=C2\C(=O)N(Cc3ccc(Cl)cc3)c3ccccc32)cc(OC)c1OC` [Compound 13], the IC (TGI) in data set [3] worked out at 10.7 µM; in data set [11], 7.6 µM; in [4], 8.9 µM; in [1], 10.7 µM; in data set [9], 4.9 µM; in data set [7], 5.9 µM. Moreover, in [1], the GI50 amounted to 2.6 µM. Further, the CC50 in data set [1] was found to be 41.7 µM.

As for `COc1cc(/C=C2\C(=O)Nc3cc(OC(F)(F)F)ccc32)cc(OC)c1OC` [Compound 9], the IC (TGI) in [5] was determined as 7.4 µM; in data set [1] it was 12.3 µM; in [2] it was 8.7 µM. Further, the GI50 in data set [1] was determined as 2.7 µM.

With `COc1ccc2c(c1)/C(=C\c1cc(OC)c(OC)c(OC)c1)C(=O)N2C` [Compound 11], the IC (TGI) in data set [3] is 24 µM; in [4], 21.9 µM; in [1] it was 21.9 µM; in data set [9], 7.6 µM; in data set [2], 21.9 µM. Besides, the CC50 in data set [1] was determined as 89.1 µM.

`COc1cc(/C=C2\C(=O)Nc3ccc(Br)cc32)cc(OC)c1OC` [Compound 5]: the ROS generation result in data set [12] is “partially inhibited”. Besides, the Nox4 expression result in data set [13] is on record as “downregulate Nox4 expression”. For the same molecule, the IC (TGI) amounted to 76 µM in [4], 67.6 µM in data set [1] and 49 µM in data set [9]. Moreover, the GI50 in data set [1] is 7.9 µM. In addition, the “ROS production in Nox2 silenced cells vs scrambled cells” value in [14] is on record as “inhibited ROS production to the same extent”.

`COc1cc(/C=C2\C(=O)Nc3cc(Cl)ccc32)cc(OC)c1OC` [Compound 8]: the IC (TGI) was 4.9 µM in [3]; 8.3 µM in [8]; 5.4 µM in data set [11]; 6.8 µM in [4]; 5 µM in data set [5]; 5.4 µM in data set [6]. For the same molecule, the IC (TGI) is 5.4 µM in data set [1], 3.6 µM in data set [9], 4.1 µM in data set [2] and 5.4 µM in data set [7]. For the same molecule, the GI50 in data set [1] amounted to 1.3 µM. Besides, in [1], the CC50 stood at 24 µM. Also, the “proportion of cells in G2/M” value in [15] was “increased proportion of cells in G2/M”.

Regarding `CC[C@]1(O)C[C@H]2CN(CCc3c([nH]c4ccccc34)[C@@](C(=O)OC)(c3cc4c(cc3OC)N(C=O)[C@H]3[C@@](O)(C(=O)OC)[C@H](OC(C)=O)[C@]5(CC)C=CCN6CC[C@]43[C@@H]65)C2)C1` [Vincristine, reference compound], the IC (TGI) is 19.9 µM in [3]; 15.8 µM in data set [8]; 6.3 µM in [11]; 7.9 µM in [4]; 6.3 µM in data set [5]; 19.9 µM in data set [6]. In addition, the IC (TGI) is 10 µM in data set [1], 15.8 µM in [9], 7.9 µM in data set [2] and 4 µM in data set [7].

On to `COc1cc(/N=C2\C(=O)N(Cc3ccccc3)c3ccccc32)cc(OC)c1OC` [Compound 19], for which, in [10] (RXF 393, CCRF-CEM, RPMI-8226 and HOP-92 cells, 10^−5 M, data not shown), the “growth inhibition in the one-dose screen” value was “growth inhibition”. Besides, the “cytotoxic activity in the preliminary one-dose test” value in data set [10] (single concentration 10^−5 M, 48 h incubation) is on record as “lack of cytotoxic activity”.

Regarding `COc1cc(/C=C2/C(=O)N(C)c3ccc(O)cc32)cc(OC)c1OC` [Compound 10], the IC (TGI) in data set [11] is 6.3 µM; in data set [5], 17.4 µM; in data set [1], 17.4 µM; in [9] it was 8.3 µM. Moreover, the GI50 in [1] stood at 4.4 µM.

Take `COc1cc(/C=C2/C(=O)Nc3cc(C)c(O)cc32)cc(OC)c1OC` [Compound 7]: the ROS generation entry in data set [12] is listed as “partially inhibited”. In data set [13], the Nox4 expression result is listed as “downregulate Nox4 expression”. In addition, in data set [1], the GI50 is 4.3 µM, the CC50 came to 69.2 µM and the IC (TGI) was found to be 20.9 µM. Also, the IC (TGI) in data set [9] turned out to be 8.7 µM. In addition, the “ROS production in Nox2 silenced cells vs scrambled cells” value in [14] is “inhibited ROS production to the same extent”.
